{"data": "Published values of several laboratories", "target": "Mitogen-activated protein kinase 1 (MAPK1, Homo sapiens, UniProt P28482)", "note": "Compare with care: the assays were run in different laboratories."}
{"Structure (SMILES)": "FC(F)c1nc2ccccc2n1-c1nc(N2CCOCC2)nc(N2CCOCC2)n1", "test": "enzyme activity, inhibitor", "conditions": "10 µM", "measurement": "remaining activity", "result": "105%"}
{"Structure (SMILES)": "COc1cc(Nc2cnc(C#N)c(O[C@H](C)CN(C)C)n2)ncc1-c1cnn(C)c1", "test": "enzyme activity, inhibitor, radiometric", "conditions": "10 µM", "measurement": "remaining activity", "result": "80%"}
{"Structure (SMILES)": "COc1ccc2c(c1)O[C@H](c1ccc(OC)c(OC)c1)C[C@@H]2NC(=O)C1(c2ccc3c(c2)OC(F)(F)O3)CC1", "test": "cell-free assay, competition with immobilised ligand", "conditions": "1 µM", "measurement": "remaining binding", "result": "99%"}
{"Structure (SMILES)": "CCN(CC)c1ccc(C2=NNC(=O)CC2C)cc1[N+](=O)[O-] (stereo not drawn)", "test": "enzyme activity, inhibitor", "conditions": "10 µM", "measurement": "remaining activity", "result": "100%"}
{"Structure (SMILES)": "CC/C(=N\\NC(=O)NCc1cccc(O)c1)c1ccc(O)c(C)c1O", "test": "enzyme activity, inhibitor", "conditions": "0.1 µM", "measurement": "inhibition", "result": "-10.1%"}
{"Structure (SMILES)": "CC(C)(C)c1nc(-c2cccc(NS(=O)(=O)c3c(F)cccc3F)c2F)c(-c2ccnc(N)n2)s1", "test": "enzyme activity, inhibitor, radiometric", "conditions": "1 µM", "measurement": "remaining activity", "result": "88%"}
{"Structure (SMILES)": "CNc1cccc2cc(C(=O)Nc3ccc(C(=O)O)cc3)c(=O)[nH]c12", "test": "enzyme activity, inhibitor", "conditions": "10 µM", "measurement": "inhibition", "result": "1.3%"}
{"Structure (SMILES)": "Cc1cc(NC(=O)c2cccc3cc(-c4cccc5[nH]nc(N)c45)ccc23)ccc1F", "test": "enzyme activity, inhibitor", "conditions": "0.1 µM", "measurement": "activity vs control", "result": "100%"}
{"Structure (SMILES)": "COc1cc2ncnc(Nc3ccc(Oc4ccccc4)cc3C)c2cc1OC", "test": "enzyme activity, inhibitor", "conditions": "1 µM", "measurement": "inhibition", "result": "-2%"}
{"Structure (SMILES)": "C[C@H](c1ccc(F)cc1)N(Cc1cccc(C(=O)O)c1)C(=O)c1cnc2ccccc2c1", "test": "cell-free assay, competition with immobilised ligand", "conditions": "1 µM", "measurement": "remaining binding", "result": "99%"}
{"Structure (SMILES)": "O=C(Nc1cnn(-c2csc(C(=O)NC3COC3)c2)c1)Nc1c(F)cccc1Cl", "test": "enzyme activity, inhibitor", "conditions": "5 µM", "measurement": "remaining activity", "result": "85.9%"}
{"Structure (SMILES)": "COc1cc2ncnc(Nc3ccc(F)c(Cl)c3)c2cc1OCCCN1CCOCC1", "test": "cell-free assay", "conditions": "0.5 µM", "measurement": "remaining signal", "result": "103%"}
{"Structure (SMILES)": "COc1cc(Cl)c(C(=O)N[C@@H](CN[C@H]2CC[C@@H](N)CC2)Cc2ccc(C#N)cc2)cc1-c1ccc(CN[C@H](C)c2ccc(C)cc2)o1", "test": "enzyme activity, inhibitor", "conditions": "1 µM", "measurement": "remaining activity", "result": "92%"}
{"Structure (SMILES)": "Cn1c(=O)n(-c2ccc(C(C)(C)C#N)cc2)c2c3cc(-c4cnc5ccccc5c4)ccc3ncc21", "test": "enzyme activity, inhibitor", "conditions": "10 µM", "measurement": "remaining activity", "result": "114%"}
{"Structure (SMILES)": "Cc1cc(C)c(-n2ccn3nc(-c4cccnc4)cc23)cc1NC(=O)c1cc(C#N)cc(S(F)(F)(F)(F)F)c1", "test": "cell-free assay, competition with immobilised ligand", "conditions": "0.1 µM", "measurement": "remaining binding", "result": "88.1%"}
{"Structure (SMILES)": "CN(C)C1CCN(CC#Cc2nn(C3CCCC3)c3nc(NCc4ccccc4)ncc23)C1 (stereo not drawn)", "test": "enzyme activity, inhibitor, FRET", "conditions": "1 µM", "measurement": "inhibition", "result": "7%"}
{"Structure (SMILES)": "Nc1nc(Nc2ccccc2)sc1C(=O)c1c(F)cccc1F", "test": "enzyme activity, inhibitor", "conditions": "10 µM", "measurement": "remaining activity", "result": "68%"}
{"Structure (SMILES)": "CCOCCn1cc(C(=O)Nc2ccc(-n3nc(-c4cccnc4)cc3C(F)(F)F)cn2)ccc1=O", "test": "cell-free assay, competition with immobilised ligand", "conditions": "1 µM", "measurement": "remaining binding", "result": "100%"}
{"Structure (SMILES)": "COc1cc2c(cc1OC)-c1[nH]nc(Nc3cccc(F)c3)c1C2", "test": "cell-free assay", "conditions": "0.5 µM", "measurement": "remaining signal", "result": "85.1%"}
{"Structure (SMILES)": "CCc1ccccc1C(=O)Nc1n[nH]c2c(C)c(F)c(C3C(C#N)=C(C)N(C)C(C)=C3C#N)cc12", "test": "cell-free assay, competition with immobilised ligand", "conditions": "1 µM", "measurement": "remaining binding", "result": "86%"}
{"Structure (SMILES)": "CNC(=O)c1cc(Oc2ccc(NC(=O)Nc3ccc(Cl)c(C(F)(F)F)c3)cc2)ccn1", "test": "cell-free assay", "conditions": "0.5 µM", "measurement": "remaining signal", "result": "101%"}
{"Structure (SMILES)": "Cc1ccc(C(=O)Nc2ccc(CN3CCN(C)CC3)c(C(F)(F)F)c2)cc1C#Cc1cnc2cccnn12", "test": "enzyme activity, inhibitor", "conditions": "23.5 nM", "measurement": "remaining activity", "result": "100%"}
{"Structure (SMILES)": "CC(C)(O)[C@H]1CC[C@H](Nc2ccc3ncc(-c4cccc(C(F)(F)F)c4)n3n2)CC1", "test": "enzyme activity, inhibitor", "conditions": "1 µM", "measurement": "remaining activity", "result": "96%"}
{"Structure (SMILES)": "CCN(CC)CCNC(=O)c1c(C)[nH]c(/C=C2\\C(=O)Nc3ccc(F)cc32)c1C", "test": "enzyme activity, inhibitor", "conditions": "10 µM", "measurement": "inhibition", "result": "1%"}
{"Structure (SMILES)": "Cc1ccc(-n2nc(C(C)(C)C)cc2NC(=O)Nc2ccc(OCCN3CCOCC3)c3ccccc23)cc1", "test": "enzyme activity, inhibitor", "conditions": "10 µM", "measurement": "inhibition", "result": "-10%"}
{"Structure (SMILES)": "Cc1c(NC(=O)c2cc(C(N)=O)nc3cc(F)ccc23)c(C(F)(F)F)nn1Cc1ccc(C#N)cc1", "test": "cell-free assay, competition with immobilised ligand", "conditions": "1 µM", "measurement": "remaining binding", "result": "100%"}
{"Structure (SMILES)": "COc1cc(Nc2c(C#N)cnc3cc(OCCCN4CCN(C)CC4)c(OC)cc23)c(Cl)cc1Cl", "test": "cell-free assay", "conditions": "0.5 µM", "measurement": "remaining signal", "result": "93.7%"}
{"Structure (SMILES)": "Cc1ccc(Nc2nccc(N(C)c3ccc4c(C)n(C)nc4c3)n2)cc1S(N)(=O)=O", "test": "enzyme activity, inhibitor", "conditions": "10 µM", "measurement": "inhibition", "result": "-2%"}
{"Structure (SMILES)": "N#CCCc1ccc2c(c1)-c1[nH]c3ccc([N+](=O)[O-])cc3c1CC(=O)N2", "test": "cell-free assay", "conditions": "0.5 µM", "measurement": "remaining signal", "result": "119%"}
{"Structure (SMILES)": "CNCc1ccccc1-c1csc([C@@H](C)Nc2nc(C)nc3cc(OC)c(OC)cc23)c1", "test": "cell-free assay, competition with immobilised ligand", "conditions": "1 µM", "measurement": "remaining binding", "result": "78%"}
{"Structure (SMILES)": "Cc1ccc(NC(=O)c2ccc(C)c(C(F)(F)F)c2)cc1C#Cc1nn(C2CCC(O)CC2)c2ncnc(N)c12 (stereo not drawn)", "test": "cell-free assay", "conditions": "10 µM", "measurement": "remaining signal", "result": "108%"}
{"Structure (SMILES)": "O=C(NCCCC1CCCCC1)c1ccc(CNC(=O)c2cnn(-c3ccccc3)c2C(F)(F)F)cc1", "test": "cell-free assay, competition with immobilised ligand", "conditions": "0.1 µM", "measurement": "remaining binding", "result": "93%"}
{"Structure (SMILES)": "O=C1Nc2ccc(Cl)cc2C1=Cc1cc(Cl)c(O)c(Cl)c1", "test": "cell-free assay", "conditions": "0.5 µM", "measurement": "remaining signal", "result": "84.3%"}
